These results are taken from ChEMBL document CHEMBL1817570, “Unsymmetrical cyclotriazadisulfonamide (CADA) compounds as human CD4 receptor down-modulating agents” (J Med Chem, 2011).

The test system of this assay is CHO. Kind of assay: Downmodulation of human CD4 expressed in CHO cells transfected with CD4-YFP construct assessed as decrease in fluorescence intensity after 24 hrs by flow cytometry analysis. The format is functional, cell-based. The conditions noted are these: Cricetulus griseus. Summed up: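 CHO cells stably expressing human CD4 fused at its C-terminus to YFP, exposed to a range of concentrations for 24 h at 37 °C. Cells were washed, fixed in 1% formaldehyde and analysed at once by flow cytometry with 488 nm excitation, reading YFP in FL-1. YFP median fluorescence intensity was expressed as % of untreated control after subtracting the background of nontransfected cells. IC50 is the 50% CD4 down-modulation point, reported as mean ± SD of three independent experiments (two for some).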

Structures can show the parent of a compound that is named as a salt.

On to `C=C1CN(S(=O)(=O)c2ccccc2)CCCN(CC2CCCCC2)CCCN(S(=O)(=O)c2ccc(C)cc2)C1`, for which the IC50 is, setting by setting: (read-out: IC50) 0.43 µM; (read-out: pIC50 (converted)) 0.437 µM.
In the case of `C=C1CN(S(=O)(=O)c2ccc(C)cc2)CCCN(CC2CCCCC2)CCCN(S(=O)(=O)c2ccc(C)cc2)C1`, the IC50 is 0.19 µM (read-out: IC50) and 0.186 µM (read-out: pIC50 (converted)).
In the case of `C=C1CN(S(=O)(=O)c2ccc(C)cc2)CCCN(CC2CCCCC2)CCCN(S(=O)(=O)c2ccc(Cl)cc2)C1`, the IC50 was 0.36 µM (read-out: IC50) and 0.363 µM (read-out: pIC50 (converted)).
Consider `C=C1CN(S(=O)(=O)c2ccc(C)cc2)CCCN(CC2CCCCC2)CCCN(S(=O)(=O)c2ccccc2[N+](=O)[O-])C1`, for which the IC50 is, setting by setting: (read-out: IC50) 0.22 µM; (read-out: pIC50 (converted)) 0.224 µM.
`C=C1CN(S(=O)(=O)c2ccc(C)cc2)CCCN(CC2CCCCC2)CCCN(S(=O)(=O)c2cccc3ccccc23)C1`: the IC50 is 0.94 µM (read-out: IC50) and 0.933 µM (read-out: pIC50 (converted)).
Regarding `C=C1CNCCCN(CC2CCCCC2)CCCN(S(=O)(=O)c2ccc(C)cc2)C1`, the IC50 by setting is: (read-out: IC50) 19 µM; (read-out: pIC50 (converted)) 18.6 µM.
The corresponding values for `C=C1CN(S(=O)(=O)c2ccc(C)cc2)CCCN(Cc2ccccc2)CCCN(S(=O)(=O)c2ccc(OC)cc2)C1` are 0.3 µM and 0.295 µM.
For `C=C1CN(S(=O)(=O)c2ccc(C)cc2)CCCN(Cc2ccccc2)CCCN(S(=O)(=O)c2ccc(C)cc2)C1` [CYCLOTRIAZADISULFONAMIDE HYDROCHLORIDE] the same measures were 0.56 µM and 0.562 µM.
For `C=C1CN(S(=O)(=O)c2ccc(C)cc2)CCCN(CC2CCCCC2)CCCN(S(=O)(=O)c2ccc(OC)cc2)C1` the same measures were 0.046 µM and 0.0457 µM.
For the molecule `C=C1CN(S(=O)(=O)c2ccc(OC)cc2)CCCN(Cc2ccccc2)CCCN(S(=O)(=O)c2ccc(OC)cc2)C1`, the IC50 (read-out: IC50) came to 0.23 µM and the IC50 (read-out: pIC50 (converted)) was 0.229 µM.
Regarding `C=C1CN(S(=O)(=O)c2ccc(C)cc2)CCCN(CC2CCCCC2)CCCN(S(=O)(=O)c2ccc([N+](=O)[O-])cc2)C1`, the IC50 by setting is: (read-out: IC50) 0.76 µM; (read-out: pIC50 (converted)) 0.759 µM.
In the case of `C=C1CN(S(=O)(=O)c2ccc(C)cc2)CCCN(CC2CCCCC2)CCCN(S(=O)(=O)c2cccc3cnccc23)C1`, the IC50 was more than 25 µM (read-out: IC50) and 22.9 µM (read-out: pIC50 (converted)).
`C=C1CN(S(=O)(=O)c2ccc(C)cc2)CCCN(CC2CCCCC2)CCCN(S(=O)(=O)c2cccc3c(N(C)C)cccc23)C1`: the IC50 is, setting by setting: (read-out: IC50) 1.06 µM; (read-out: pIC50 (converted)) 1.07 µM.
For the molecule `C=C1CN(S(=O)(=O)c2ccc(C)cc2)CCCN(Cc2ccccc2)CCCN(S(=O)(=O)c2cccc3c(N(C)C)cccc23)C1`, the IC50 is 5.9 µM (read-out: IC50) and 5.89 µM (read-out: pIC50 (converted)).
The corresponding values for `C=C1CN(S(=O)(=O)c2ccc(OC)cc2)CCCN(CC2CCCCC2)CCCN(S(=O)(=O)c2ccc(OC)cc2)C1` are 0.13 µM and 0.135 µM.
The corresponding values for `C=C1CN(S(=O)(=O)c2ccc(C)cc2)CCCN(CC2CCCCC2)CCCN(S(=O)(=O)c2ccc3ccccc3c2)C1` are 0.18 µM and 0.178 µM.
For `C=C1CN(S(=O)(=O)c2ccc(C)cc2)CCCN(CC2CCCCC2)CCCN(S(=O)(=O)c2ccc(C(C)(C)C)cc2)C1` the same measures were 0.78 µM and 0.776 µM.
As for `C=C1CN(S(=O)(=O)c2ccc(OC)cc2)CCCN(CC2CCCCC2)CCCN(S(=O)(=O)c2cccc3c(N(C)C)cccc23)C1`, the IC50 (read-out: IC50) stood at 0.73 µM and the IC50 (read-out: pIC50 (converted)) is 0.724 µM.
